CHOP UPR activ – activators of apoptotic arm of unfolded protein response (CHOP); CHO-CHOP luciferase reporter, UPR activation, luminescence; percent of tunicamycin response over DMSO baseline; activation, % at 10 µM; actives 0.34% (n = 330,000);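 active means at 10 µM dose, activation of 40% or more, normalized to positive control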;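 further: 100% = tunicamycin at 10 µg/mL and 0% = DMSO alone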
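measured by = luciferase luminescence | assay system = CHO-CHOP cells, stable luciferase reporter of PERK-eIF2a-CHOP signalling | amount = 500 reporter cells seeded per well | timing = 6 h compound exposure at 37 °C after overnight seeding | controls = positive tunicamycin 10 µg/mL, negative DMSO alone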
MC4R barr agon – human MC4R agonism via beta-arrestin | U2OS MC4R beta-arrestin complementation, luminescence; percent of melanotan II response, DMSO zero | activation, % at 8.9 µM | actives 0.98% (n = 360,000) | AID 540308;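 active means activation above a per-plate cutoff, the mean activation of sample wells on that plate plus 3 SD, cut at about 8% in these data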
Target sequence (P32245 whole entry, looked up): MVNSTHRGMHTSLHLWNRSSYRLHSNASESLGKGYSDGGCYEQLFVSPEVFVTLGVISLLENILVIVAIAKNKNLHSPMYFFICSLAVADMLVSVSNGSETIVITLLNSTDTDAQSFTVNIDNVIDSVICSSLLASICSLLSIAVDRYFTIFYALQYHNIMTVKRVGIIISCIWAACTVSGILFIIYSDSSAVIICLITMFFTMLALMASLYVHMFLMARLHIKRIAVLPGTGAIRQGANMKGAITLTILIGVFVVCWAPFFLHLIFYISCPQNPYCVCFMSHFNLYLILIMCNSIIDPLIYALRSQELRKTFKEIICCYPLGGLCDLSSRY
XBP1 UPR activ – activators of adaptive arm of unfolded protein response (XBP1) | activation, % at 20 µM | actives 0.33% (n = 330,000) | CHO-XBP1 luciferase reporter, IRE1-XBP1 UPR activation, luminescence; percent of tunicamycin response, DMSO as zero;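 active means versus positive control, 20 µM dose yields 30% or more activation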;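 further: 100% = tunicamycin at 10 µg/mL and 0% = DMSO only wells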
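Material: CHO-XBP1 cells stably carrying IRE1-XBP1-driven luciferase reporter / Amount: 1000 cells per well / Compound: 20 µM, 1% DMSO / Times: 6 h treatment, 37 °C / Detection: luciferase luminescence / Measure: % activation of reporter signal versus tunicamycin and DMSO controls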
A1 inh – inhibitors of the anti-apoptotic protein A1, read as caspase activation; AID 2462; MEF A1-2A-BIM cells, Caspase-Glo 3/7 luminescence, 3 h; percent of clofoctol response, vehicle zero; caspase activation, % (concentration not given with the values); actives 0.066% (n = 330,000);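 active means over half of replicate activation scores above 10%, or exactly half above 10 with the replicate mean above 10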
MC4R antagonist – blocks human MC4R cAMP signaling. P32245. MC4R-expressing cells, MTII-stimulated cAMP, LANCE TR-FRET. inhibition, % at 6.5 µM. actives 0.48% (n = 360,000);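 active means inhibition above its plate's cutoff, the mean of tested wells on that plate plus 3 SD, cut at about 29% in these data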;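 further: 0% = Melanotan II alone and 100% = Melanotan II plus saturating MCL0020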
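Test system: U2OS cells stably expressing human melanocortin 4 receptor (MC4R); also added: Melanotan II challenge; compound: 6.5 µM single dose; timing: 30-min compound preincubation, 1-h Melanotan II challenge, 1-h detection, room temperature; signal: Eu-cAMP/anti-cAMP TR-FRET, emission 671 nm; repeats: one well per compound, no replicates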
cAMP nonselect – nonselective cAMP signaling inhibitor, MC4R antagonist counter-screen; shares compounds with MC4R antagonist; parental U2OS, forskolin cAMP, LANCE TR-FRET; inhibition, % at 6.5 µM; actives 26% (n = 1,600); AID 602193;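 active means mean inhibition over triplicates above the low-control well mean plus 3 SD, set per campaign, cut at about 13% in these data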;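 further: signal is single emission at 671 nm which falls as cellular cAMP rises; 0% = forskolin-stimulated wells and 100% = buffer without forskolin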
MC4R antag conf – human MC4R cAMP antagonism confirmation; shares compounds with MC4R antagonist; MC4R-expressing cells, MTII-stimulated cAMP, TR-FRET; inhibition, % at 6.5 µM; actives 27% (n = 1,600); in the data active means inhibition above about 29%;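 further: 0% = agonist stimulated wells alone and 100% = agonist stimulated wells plus saturating reference antagonist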
Numbers without * were called inactive; nt = no result shown. Most compounds without a hit are left out; they make up all but 2% or so of the library.

SMILES | CHOP UPR activ | MC4R barr agon | XBP1 UPR activ | A1 inh | MC4R antagonist | cAMP nonselect | MC4R antag conf
CC(C)NC(=O)C1CCN(C(=O)c2cc3sccc3n2Cc2ccc(F)cc2)CC1 | 15 | 1 | -3 | 1 | 32* | 2 | 6
CCCCNC(=O)C1(C)CCN1C(=O)c1ccc(F)cc1Cl (centres undefined) | nt | -1 | nt | nt | -2 | nt | nt
O=C(Nc1ccccc1)c1cc(C2CCCCN2C(=O)c2ccc3c(c2)CCO3)on1 (centres undefined) | nt | -1 | nt | nt | -2 | nt | nt
COC(=O)c1ccc(CSc2ccccc2NC(=S)Nc2cccc(SC)c2)o1 | nt | -2 | nt | nt | 0 | nt | nt
Cn1nc(-c2ccc(C(=O)Nc3ccc(F)cc3)cc2)c2ccccc2c1=O | -2 | 1 | -3 | -1 | 3 | nt | nt
CC(Sc1ccc2ccccc2n1)C(=O)O (centres undefined) | 0 | 3 | 1 | nt | 58* | 42* | 77*
Cc1ccccc1N1C(=O)c2cccc([N+](=O)[O-])c2C1=O | nt | -1 | nt | nt | 32* | 14* | 12
CN(C)CCC1(c2ccccc2)CCN(C)C1=O (centres undefined) | nt | 1 | nt | nt | -2 | nt | nt
N#C/C(=C\c1ccc(OC(F)F)cc1)C(=O)N1CCCCC1 | 2 | 0 | 1 | 2 | 32* | -4 | -6
O=c1[nH]c(=S)[nH]cc1Oc1ccc(Cl)cc1Cl | -1 | 1 | -2 | nt | 36* | 3 | 2
Cc1cc(C)nc(NS(=O)(=O)c2ccc(NC(=O)CSc3nc(-c4ccccc4)c(C#N)c(=O)[nH]3)cc2)n1 | 0 | -2 | -2 | 2 | 36* | 17* | 26
Cc1ccc(NC(=O)C2(C)CCN2C(=O)CC(c2ccccc2)c2ccccc2)cc1 (centres undefined) | nt | 0 | nt | nt | 5 | nt | nt
O=C1CC(c2ccccc2)CC2=C1C1(CCCC1)N=C(Nc1nc3ccccc3o1)N2 (centres undefined) | nt | 0 | nt | nt | -1 | nt | nt
O=C(NCc1ccc(Cl)cc1)c1ccc(-c2ccc(F)c(F)c2)c2ccoc12 | nt | 0 | nt | nt | 14 | nt | nt
Cc1ccc(F)cc1-c1cc2nc(NCCCN(C)C)n(C)c(=O)c2s1 | nt | 0 | nt | nt | 6 | nt | nt
O=c1[nH]c(SCc2nc3c(cnn3-c3ccccc3)c(=O)[nH]2)nc2ccccc12 | nt | 1 | nt | nt | 2 | nt | nt
COc1ccc(CC(=O)Nc2ccc(S(=O)(=O)Nc3cc(C)nc(C)n3)cc2)cc1OC | nt | 3 | nt | nt | 3 | nt | nt
Cc1ccc(-c2nnc(Nc3ccc4c(c3)OCO4)c3ccccc23)cc1S(N)(=O)=O | 4 | 2 | -1 | 1 | 33* | 6 | 15
COc1ccc(C(C(=O)NC2CCCCC2)N(Cc2cccnc2)C(=O)c2snc(C(N)=O)c2N)cc1 (centres undefined) | 1 | -2 | -4 | 0 | 31* | -6 | -12
CC(C)(C)OC(=O)NCc1ccc(NC(=O)c2nc[nH]c2C(=O)NCCCNC(=O)c2[nH]cnc2C(=O)Nc2ccc(CNC(=O)OC(C)(C)C)cc2)cc1 | 3 | 8.7* | -1 | -1 | 31* | 3 | 8
CCOCc1nnc(NC(=O)c2cc(OC)c(OC)c(OC)c2)s1 | 1 | 1 | 0 | 0 | -7 | nt | nt
C[C@@H]1CCCCO[C@@H](CN(C)Cc2ccncc2)[C@@H](C)CN([C@H](C)CO)C(=O)c2cc(NC(=O)c3ccccc3)ccc2O1 | nt | -2 | nt | nt | 2 | nt | nt
COc1ccc(-c2cnc3nc[nH]c(=O)c3n2)cc1 | 3 | 2 | 0 | 0 | 29* | -2 | -2
Cc1cccc(C(=O)Nc2nnc(S(=O)(=O)N3CCC(C)CC3)s2)c1 | 2 | -1 | -3 | 0 | 50* | 8 | 16
